Experimental data collected from several papers.
Protocols differ between the studies behind these lines.
Target: TRAF2 and NCK-interacting protein kinase (TNIK, Homo sapiens, UniProt Q9UKE5)

For O=C(c1ccc(Nc2nccc(-c3cc4ccccc4s3)n2)cc1)N1CCC(N2CCCC2)CC1, the remaining binding was 79% (binding, competition with immobilised ligand; 1 µM).
The remaining binding of C=CC(=O)N1CCC(C(=O)NCC(=O)N2CCN(c3nc(-c4cnc(N)nc4C(F)F)nc(N4CCOCC4)n3)CC2)CC1 is reported as 87% (binding, competition with immobilised ligand; 1 µM).
With F[C@@H]1CCN(c2nccc(-c3cnn4ncccc34)n2)C1 the remaining binding was 100% (binding; 1 µM).
The remaining binding of CC(C)(O)c1cncc(-c2nc3ccc(F)cc3n2C2CC2)c1 is reported as 100% (cell-free assay, competition with immobilised ligand; 1 µM).
N[C@@H]1CCN(c2nccc(-c3cnn4ncccc34)n2)C1 has a remaining binding of 100% (binding; 1 µM).
COc1cnc(Nc2cccc(S(N)(=O)=O)c2)nc1N1CCN(c2ccccc2)CC1 has a remaining binding of 75% (binding, competition with immobilised ligand; 1 µM).
The remaining binding of FC(F)(F)Oc1cccc(-c2cnc3ccc(-c4ccncc4)nn23)c1 is reported as 29% (binding, competition with immobilised ligand; 5 µM).
The remaining binding of c1cnn2ncc(-c3ccnc(N4CCC45COC5)n3)c2c1 is reported as 72% (binding; 1 µM).
For C[C@@H](c1ccc(-n2cnc3c(N)ncnc32)cc1)N1CCc2nn(C)c(Cc3ccccc3)c2C1=O, the remaining binding was 76% (binding, competition with immobilised ligand; 0.1 µM).
CCC(=N\O)/C(C)=C/c1ccc(F)cc1 has a remaining binding of 93% (cell-free assay, competition with immobilised ligand; 1 µM).
The remaining binding of O=C(NCCCN1CCOCC1)c1ccc(Nc2ncc(Cl)c(-c3ccc(Cl)s3)n2)cc1 is reported as 44% (binding, competition with immobilised ligand; 1 µM).
The remaining binding of CC(C)CC(=O)N1CCc2nc(-c3ccc(Br)cc3)nc(N(C)Cc3ccccc3)c2C1 is reported as 100% (cell-free assay, competition with immobilised ligand; 0.1 µM).
The remaining binding of Nc1ncc2c(n1)-c1c([nH]c3ccc(C#CC4CC4)cc13)CCCC2 is reported as 42% (binding, competition with immobilised ligand; 1 µM).
For O=C(Nc1cccnn1)N1CCC(=Cc2cccc(Oc3ccc(C(F)(F)F)cn3)c2)CC1, the remaining binding was 100% (cell-free assay, competition with immobilised ligand; 1 µM).
With O=C(NCC1CCOCC1)c1n[nH]cc1NC(=O)c1c(F)cccc1F the remaining binding was 84% (binding, competition with immobilised ligand; 1 µM).
The remaining binding of CN(C)c1nccc(-c2cnn3ncccc23)n1 is reported as 100% (binding; 1 µM).
Cc1cc(C)c(-n2ccn3nc(-c4cccnc4)cc23)cc1NC(=O)c1cc(C#N)cc(S(F)(F)(F)(F)F)c1 gave a remaining binding of 97.4% (cell-free assay, competition with immobilised ligand; 0.1 µM).
With CN(C)c1nccc(-c2cnc3ncccn23)n1 the remaining binding was 84% (binding; 1 µM).
With C[C@@H](c1cccc(C#N)c1)n1cc(Cl)cc(C(N)=O)c1=N the remaining binding was 56% (cell-free assay, competition with immobilised ligand; 1 µM).
The remaining binding of C[C@@H]1CCN(c2nccc(-c3cnn4ncccc34)n2)C1 is reported as 90% (binding; 1 µM).
O=C(NCCCN1CCOCC1)c1ccc(Nc2nccc(-c3cc4ccccc4s3)n2)cc1 has a remaining binding of 69% (binding, competition with immobilised ligand; 1 µM).
